Measurements: PubChem BioAssay
The source made the active and inactive calls.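 The calls were made as follows, unless noted: active = viability at or under a set limit in both replicates, limit being median viability minus 3 SD (cut at about 48% in these data, passing the limit was not always enough); inconclusive = at or under the limit in just one replicate; inactive = at or above the limit in both replicates.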

Experiments:
[1] = Her2 expression decrease, cell viability multiplex – SKBR3 breast tumor cells, AlphaScreen, ATP viability, primary screen (AID 461;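 active = Her2 level under about 52% in both replicate screens, with viability over 70% of control, limit read from the data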;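 as to Her2 level: lower value means less Her2 protein in the cells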;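 as to viability: percent of carrier control wells set as 100% viability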); conditions: SKBR3 Her2 protein level, 18-24 h, measured here: SKBR3 viability, ATP luminescence, at 10 µM
[2] = biological target: Receptor tyrosine-protein kinase erbB-2 (Homo sapiens) (UniProt P04626); experiment: as above; conditions: 18-24 h, at 10 µM, stronger effect = lower value
Receptor tyrosine-protein kinase erbB-2 (Homo sapiens), sequence (P04626 whole entry, looked up): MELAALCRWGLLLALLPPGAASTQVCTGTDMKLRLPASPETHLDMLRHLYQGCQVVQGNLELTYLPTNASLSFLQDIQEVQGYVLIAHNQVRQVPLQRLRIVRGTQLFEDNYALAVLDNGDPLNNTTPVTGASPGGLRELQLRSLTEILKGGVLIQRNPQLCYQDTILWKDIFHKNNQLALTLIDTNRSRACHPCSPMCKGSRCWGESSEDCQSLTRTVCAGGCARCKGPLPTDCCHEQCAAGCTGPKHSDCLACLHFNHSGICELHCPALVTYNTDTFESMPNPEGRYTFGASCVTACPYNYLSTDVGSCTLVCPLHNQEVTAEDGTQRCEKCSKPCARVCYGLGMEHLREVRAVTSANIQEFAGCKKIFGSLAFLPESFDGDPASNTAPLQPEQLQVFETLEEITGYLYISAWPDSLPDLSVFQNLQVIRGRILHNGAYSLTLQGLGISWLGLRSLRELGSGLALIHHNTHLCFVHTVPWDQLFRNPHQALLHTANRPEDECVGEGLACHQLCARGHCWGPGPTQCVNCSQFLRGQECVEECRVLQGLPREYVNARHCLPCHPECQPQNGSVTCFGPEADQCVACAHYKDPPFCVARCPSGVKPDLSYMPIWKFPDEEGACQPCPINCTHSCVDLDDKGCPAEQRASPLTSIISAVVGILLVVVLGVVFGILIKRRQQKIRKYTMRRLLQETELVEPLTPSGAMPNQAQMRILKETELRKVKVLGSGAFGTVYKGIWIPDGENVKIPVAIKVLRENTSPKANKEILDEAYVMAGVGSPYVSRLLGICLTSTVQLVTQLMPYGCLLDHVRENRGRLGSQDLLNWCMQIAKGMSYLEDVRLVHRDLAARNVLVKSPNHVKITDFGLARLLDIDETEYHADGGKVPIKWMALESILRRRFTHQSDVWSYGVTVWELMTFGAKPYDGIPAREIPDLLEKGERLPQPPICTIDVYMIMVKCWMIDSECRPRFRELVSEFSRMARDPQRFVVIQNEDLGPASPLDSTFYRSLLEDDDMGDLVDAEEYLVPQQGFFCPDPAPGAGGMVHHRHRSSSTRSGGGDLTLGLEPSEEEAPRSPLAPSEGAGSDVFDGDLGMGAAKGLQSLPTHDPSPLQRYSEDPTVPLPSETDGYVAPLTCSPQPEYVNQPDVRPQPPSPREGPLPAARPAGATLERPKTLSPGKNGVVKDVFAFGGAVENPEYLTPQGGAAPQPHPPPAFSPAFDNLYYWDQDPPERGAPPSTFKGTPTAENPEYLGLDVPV

[3] = reduced viability of SK-BR-3 breast cancer cells – cell-based, 24 h, human, pilot screen (AID 572;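 active = viability at or below 10% of carrier control in both of two separate runs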;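 also: compound exposure lasted between 18 and 24 h rather than exactly 24 h; 100% = carrier-treated control wells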); conditions: SK-BR-3 viability, CellTiter-Glo luminescence, at 10 µM, stronger effect = lower value
[4] = HUVEC growth inhibition – cell-based, human, primary screen (AID 575;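 active = viability at or below 30% in both replicate assays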;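 also: 100% = median of untreated cell wells with 0.1% DMSO on each plate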); conditions: HUVEC proliferation, CellTiter-Glo luminescence, 72 h; at 10 µM; stronger effect = lower value
In short: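 Material: primary human umbilical vein endothelial cells / Schedule: 72 h exposure, 37 °C, 5% CO2, 30 min RT equilibration / Signal: ATP-based CellTiter-Glo luminescent read / Read-out basis: percent of median DMSO-control luminescence / Control set: 32 DMSO-only cell-control wells (high), 32 MePR drug-control wells (low) per plate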

[5] = H69AR cell proliferation blockers – human, duplicate replicates, primary screen (AID 580); conditions: H69AR lung tumor cells viability, ATP luminescence, 72 h; at 10 µM; stronger effect = lower value;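 also: 100% = mean luminescence of untreated wells and 0% = no signal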
[6] = MRP1 drug-resistance reversers in H69AR cells – cell-based, doxorubicin co-treatment, pilot screen (AID 601;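 active = viability loss from added drug above about 55%, and viability with drug at most 40%, in both replicates, limit read from the data, passing the limit was not always enough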); conditions: CellTiter-Glo, 72 h, at 10 µM; for differential viability (reversal): stronger effect = higher value
[7] = yeast transport mutant growth inhibition pilot in 384-well plates, post-Golgi transport modulator project (AID 636; in the data active = inhibition above about 31%); conditions: absorbance 615 nm, about 18 h, stronger effect = higher value
[8] = growth suppression of yeast trafficking mutant, preliminary HTS, modulators of trafficking downstream of Golgi apparatus project, 1536-format plate, OD 615 nm (AID 637; in the data active = inhibition above about 30%); conditions: yeast transport mutant growth, absorbance 615 nm, 18 h; stronger effect = higher value
[9] = H69AR cells + 2 uM doxorubicin, measured here: viability with 2 uM doxorubicin, stronger effect = lower value
[10] = H69AR cells, compound alone cytotoxicity

Compound	viability [1] [%]	Her2 level [2]	viability [3]	viability [4]	viability [5]	differential viability (reversal) ([6]; H69AR cells + 2 uM doxorubicin)	viability [6, 9] [%]	viability [6, 10] [%]	inhibition [7]	inhibition [8]
CC1CCN(CCn2c(=S)[nH]c3ncccc3c2=O)CC1	98.5	95% (inactive)	98.5% (inactive)	78.6% (inactive)	104% (inactive)	9.6% (inactive)	93.9	104	-2.89% (inactive)	0.83% (inactive)
O=C(Cn1ncc2ccccc21)N1CCN(c2cccc(C(F)(F)F)c2)CC1	89.5	94.5% (inactive)	89.5% (inactive)	93.4% (inactive)	87.1% (inactive)	-6.95% (inactive)	94.1	87.1	-5.87% (inactive)	-1.97% (inactive)
Cc1ccc(S(=O)(=O)N2CCC(C(=O)NCCN3CCCCCC3)CC2)cc1	91	93.5% (inactive)	91% (inactive)	108% (inactive)	103% (inactive)	18.1% (inactive)	84.6	103	0.13% (inactive)	2.13% (inactive)
CN(C)c1ccc(NC(=O)CSCc2nc3c(nnn3Cc3ccc(F)cc3)c(=O)[nH]2)cc1	89.5	83.5% (inactive)	89.5% (inactive)	110% (inactive)	94% (inactive)	4.32% (inactive)	89.7	94	-6.49% (inactive)	0% (inactive)
CN1CCN(/C=N/c2sc3c(c2C#N)CCCCC3)CC1	97	96.5% (inactive)	97% (inactive)	75.9% (inactive)	84.2% (inactive)	6.14% (inactive)	78.1	84.2	0.67% (inactive)	-9.52% (inactive)
CCNc1nc(NCC)n2c(SCc3nc4ccccc4c(=O)[nH]3)nnc2n1	100	112% (inactive)	100% (inactive)	106% (inactive)	78.1% (inactive)	-9.12% (inactive)	87.2	78.1	-1.58% (inactive)	-0.66% (inactive)
O=C(CCn1nc(-c2ccccc2)ccc1=O)N1CCCC1	97	96% (inactive)	97% (inactive)	114% (inactive)	94.4% (inactive)	-0.505% (inactive)	94.9	94.4	-4.74% (inactive)	0.48% (inactive)
COc1ccccc1CC1(C)NC(=O)N(CC(=O)Nc2cc(C)on2)C1=O (stereo not given)	106	86% (inactive)	106% (inactive)	106% (inactive)	92.7% (inactive)	9.12% (inactive)	83.6	92.7	-5.81% (inactive)	4.13% (inactive)
COc1ccc(N2CCN(CCCNC(=O)C3(S(=O)(=O)c4ccc(Cl)cc4)CC3)CC2)cc1	87.5	96.5% (inactive)	87.5% (inactive)	87.2% (inactive)	83.1% (inactive)	-13.1% (inactive)	96.1	83.1	-0.65% (inactive)	-2.54% (inactive)
CCC(CO)Nc1ncnc2c1cnn2-c1ccc(Cl)cc1 (stereo not given)	94.5	126% (inactive)	94.5% (inactive)	91.7% (inactive)	93.7% (inactive)	13.5% (inactive)	80.2	93.7	-5.73% (inactive)	-5% (inactive)
CCN(CC)S(=O)(=O)N1CCC(C(=O)NCC2COc3ccccc3O2)CC1 (stereo not given)	94	114% (inactive)	94% (inactive)	109% (inactive)	97.3% (inactive)	-9.32% (inactive)	107	97.3	-0.79% (inactive)	3.65% (inactive)
CCc1cccc(NS(=O)(=O)c2c(C)n[nH]c2C)c1	92	96% (inactive)	92% (inactive)	110% (inactive)	107% (inactive)	13.2% (inactive)	93.5	107	-6.05% (inactive)	-5.08% (inactive)
CCCn1c(=O)c2ccccc2n2c(SCCOc3ccccc3F)nnc12	72	102% (inactive)	72% (inactive)	85.2% (inactive)	88.8% (inactive)	18.1% (inactive)	70.7	88.8	2.08% (inactive)	-6.72% (inactive)
CCCn1cc(SCC(=O)NCc2ccco2)c2ccccc21	98.5	90% (inactive)	98.5% (inactive)	92.3% (inactive)	94% (inactive)	15.4% (inactive)	78.6	94	-5.47% (inactive)	0.48% (inactive)
O=C(Nc1nnc(COc2ccc(F)cc2)s1)c1cccs1	107	88.5% (inactive)	107% (inactive)	60% (inactive)	106% (inactive)	21.3% (inactive)	84.9	106	-6.93% (inactive)	-0.48% (inactive)
COc1ccc(CC(=O)OCC(=O)NC(=O)NC2CCCCC2)cc1	96.5	94% (inactive)	96.5% (inactive)	100% (inactive)	92.4% (inactive)	-0.595% (inactive)	93	92.4	-5.13% (inactive)	-0.73% (inactive)

Compound	viability [1] [%]	Her2 level [2]	viability [3]	viability [4]	viability [5]	differential viability (reversal) ([6]; H69AR cells + 2 uM doxorubicin)	viability [6, 9] [%]	viability [6, 10] [%]	inhibition [7]	inhibition [8]
CCCC(C(=O)NCc1ccco1)N(C(=O)CNS(=O)(=O)c1ccc(Cl)cc1)C1CCCC1 (stereo not given)	122	91% (inactive)	122% (inactive)	74.1% (inactive)	82.7% (inactive)	-4.13% (inactive)	86.8	82.7	-0.13% (inactive)	3.55% (inactive)
Nc1nc(-c2ccccc2Br)cs1	91.5	96.5% (inactive)	91.5% (inactive)	86.3% (inactive)	91.5% (inactive)	9.75% (inactive)	81.8	91.5	-0.66% (inactive)	-8.55% (inactive)
Cc1nc2sc(C(c3ccc(Br)cc3)N3CC(C)OC(C)C3)c(O)n2n1 (stereo not given)	80	112% (inactive)	80% (inactive)	109% (inactive)	105% (inactive)	15.2% (inactive)	90.2	105	-2.21% (inactive)	-3.44% (inactive)
CCN(CC)c1ncc(C)c(=O)[nH]1	103	106% (inactive)	103% (inactive)	105% (inactive)	88.8% (inactive)	-5.64% (inactive)	94.5	88.8	-3.47% (inactive)	19% (inactive)
CCN(CC)S(=O)(=O)c1cccc(-c2nnc(SCC(N)=O)n2CCc2ccccc2)c1	102	108% (inactive)	102% (inactive)	91% (inactive)	74.7% (inactive)	-9.28% (inactive)	84	74.7	-2.21% (inactive)	-6.35% (inactive)
CC(=O)Oc1ccc(-c2ccc(C(=O)O)cc2)cc1	87	110% (inactive)	87% (inactive)	94.5% (inactive)	107% (inactive)	18.3% (inactive)	88.8	107	-0.64% (inactive)	-7.83% (inactive)
C=CCn1c(N)c(C(=O)NCCC2=CCCCC2)sc1=S	85.5	92.5% (inactive)	85.5% (inactive)	44.6% (inactive)	83.2% (inactive)	7.14% (inactive)	76	83.2	-6.49% (inactive)	-0.95% (inactive)
CN(C)S(=O)(=O)N1CCN(C(=O)N(c2ccccc2)c2ccccc2)CC1	81.5	154% (inactive)	81.5% (inactive)	99.4% (inactive)	97.5% (inactive)	-4.56% (inactive)	102	97.5	1.28% (inactive)	12.7% (inactive)
O=C(CN1CCCCCC1)OCCN=C1NS(=O)(=O)c2ccccc21	108	96.5% (inactive)	108% (inactive)	88.1% (inactive)	113% (inactive)	22.9% (inactive)	89.8	113	-2.21% (inactive)	-6.51% (inactive)
Cc1cc(C)n(CCc2nc(-c3cccs3)cs2)n1	93	88% (inactive)	93% (inactive)	106% (inactive)	104% (inactive)	25.3% (inactive)	79.2	104	-2.6% (inactive)	-0.48% (inactive)
Cn1cnnc1SCC(=O)Nc1ccccc1Sc1ccccc1	107	91.5% (inactive)	107% (inactive)	113% (inactive)	98.8% (inactive)	8.32% (inactive)	90.4	98.8	-8.24% (inactive)	4.67% (inactive)
Cc1oc(-c2ccccc2Cl)nc1CSCC(=O)N1CCCC1	72	86.5% (inactive)	72% (inactive)	79.4% (inactive)	99.5% (inactive)	14.6% (inactive)	85	99.5	-0.93% (inactive)	6.61% (inactive)
O=C1CCc2nc3sc4c(c3c(=O)n2N1)CCCC4	86.5	100% (inactive)	86.5% (inactive)	85.9% (inactive)	91.3% (inactive)	1.12% (inactive)	90.2	91.3	-1.05% (inactive)	-7.14% (inactive)
O=C(Nc1ccc(S(=O)(=O)NC2CCCC2)cc1)c1cnccn1	92	82.5% (inactive)	92% (inactive)	104% (inactive)	93.7% (inactive)	2.56% (inactive)	91.2	93.7	-2.5% (inactive)	-4% (inactive)
CNC(=O)c1c(O)c2cccc3c2n(c1=O)CC3	83.5	86% (inactive)	83.5% (inactive)	101% (inactive)	89.5% (inactive)	-5.95% (inactive)	95.5	89.5	-0.13% (inactive)	-4.52% (inactive)
CNS(=O)(=O)c1cccc(C(=O)OCC(=O)c2cc(C)n(-c3ccc4c(c3)OCO4)c2C)c1	85.5	92% (inactive)	85.5% (inactive)	65.6% (inactive)	88.4% (inactive)	2.79% (inactive)	85.6	88.4	-4.42% (inactive)	2% (inactive)
